Results published in PubChem BioAssay.
Records with an inconclusive call do not appear.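 The calls were made as follows, unless noted: active = inhibition over a set limit, the all-compound mean plus 3 SD, in both replicate runs; inconclusive = over that limit in just one replicate run; inactive = at or under that limit in both runs.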

Assays:
[1] = OD615 S. cerevisiae growth inhibition, permissive medium, pilot counter-assay, permissive growth control for S. cerevisiae lifespan shortening project (AID 705;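 active = growth inhibition above 25% in both replicates, a cutoff set 3 SD above the mean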); conditions: OD615, 24 h, at 10 µM, hits give high values
How it was run: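 System: Engineered DeaD yeast | Buffer or medium: SC raffinose/galactose permissive medium | Doses: 10 µM single dose, 0.25% DMSO | Times: 24 h exposure, 30 °C | Measured by: OD615 turbidity read | Read-out: Yeast growth inhibition indicated by reduced 24 h OD615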

[2] = Restrictive medium S. cerevisiae growth inhibition, OD615, pilot screen of yeast lifespan reduction project, restrictive growth control (AID 706;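 active = growth inhibition above a set limit, 3 SD over mean compound inhibition, in both replicates, cut at about 43% in these data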;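 also: modified DeaD lifespan yeast strain shifted to restrictive glucose medium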); conditions: OD615, 48 h, at 10 µM, hits give high values
How it was run: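 Assay system: engineered S. cerevisiae DeaD strain; Buffer or medium: CSMM-D glucose medium; Dosing: 10 µM compound, 0.25% DMSO; Times: cell pre-growth 4 h, compound exposure 48 h, 30 °C; Detection: absorbance (optical density) measured at 615 nm.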

[3] = viability gain of MRP-1-high H69AR cells under doxorubicin, pilot screen, MRP-1 activator project, CellTiter-Glo, duplicate (AID 807;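 active = viability increase at or above a cutoff of the median across tested compounds plus 3 SD, cut at about 8.5% in these data, passing the limit was not always enough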;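 also: compound pretreatment 18-22 h then 72 h combined with doxorubicin; 0% = doxorubicin alone and 100% = vehicle without doxorubicin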); conditions: H69AR viability with doxorubicin, CellTiter-Glo luminescence; at 10 µM; hits give high values
[4] = growth suppression of beta-catenin knockout HCT116, pilot screen, human colon tumor cells (AID 823;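 active = cell viability at or below a set limit in both duplicate runs, the limit being the all-compound median minus 4 SD, cut at about 23% in these data, passing the limit was not always enough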;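 also: 0% = wells killed by 20 µM Hyamine and 100% = untreated DMSO cell wells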); conditions: CellTiter-Glo, 60 h, at 10 µM, hits give low values
[5] = growth suppression of PTEN-deleted HCT116, pilot screen, cell-based, HCT116 clonal line, CellTiter-Glo (AID 824;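 active = viability at or below 27.92% in each of two runs, the all-compound median minus 4 SD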;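 also: 0% = 20 µM Hyamine control and 100% = vehicle cell control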); conditions: 60 h, at 10 µM, hits give low values
[6] = inhibitors of the yeast RAM network, pilot screen, dse1pr::URA3 reporter, 5-FOA selection (AID 869);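 also: 0% = DMSO wells with no growth and 100% = 10 µM 1-NA-PP1 with full growth; RAM network block rescues cells from 5-FOA so hits raise OD615 growth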; conditions: S. cerevisiae dse1pr::URA3 5-FOA growth, OD615, 2 d; at 10 µM; hits give high values; strain carries analog-sensitive mutant Cbk1 kinase
[7] = RAM signaling pathway blockade in yeast – S. cerevisiae, Pdr1DBD-CYC8 efflux-inhibited sensitized strain, primary screen (AID 1298;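 active = RAM network inhibition above 8.4% in each of two replicates, 3 SD over the compound average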;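 also: 0% = DMSO untreated cells without growth and 100% = 10 µM 1-NA-PP1 full growth; higher means more yeast growth rescued from 5-FOA killing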); conditions: S. cerevisiae cbk1-as DSE1-URA3 strain, 5-FOA growth OD615, 2 d; at 50 µM; hits give high values

CC1CCN(CC(=O)N2c3ccccc3CCc3ccccc32)CC1
inactive: growth inhibition [1] -14.5% | growth inhibition [2] -19.2% | viability increase [3] -1.57% | viability [4] 87.5% | viability [5] 90% | inhibition [6] 4.08% | RAM network inhibition [7] 4.24%

COc1ccccc1NC(=O)C1=C(C)Nc2nc(-c3cccs3)nn2C1c1cccnc1 (configuration not stated)
inactive: growth inhibition [1] -13.7% | growth inhibition [2] -9.57% | viability increase [3] -5.67% | viability [4] 86.7% | viability [5] 91.4% | inhibition [6] 2.23% | RAM network inhibition [7] 4.86%

O=C(NCc1ccco1)N1c2ccccc2Sc2ccccc21
inactive: growth inhibition [1] -12.9% | growth inhibition [2] -8.64% | viability increase [3] -4.68% | viability [4] 88% | viability [5] 91.6% | inhibition [6] 0.805% | RAM network inhibition [7] 4.32%

CC1(C)CC(=O)C=C(NCc2cccnc2)C1
inactive: growth inhibition [1] -4.83% | growth inhibition [2] -11.8% | viability increase [3] -1.4% | viability [4] 92.2% | viability [5] 94.9% | inhibition [6] -0.505% | RAM network inhibition [7] 1.01%

CCCCSc1nc2c(cnn2-c2ccc(C)c(C)c2)c(=O)[nH]1
inactive: growth inhibition [1] -3.77% | growth inhibition [2] 8.57% | viability increase [3] -6.91% | viability [4] 59.1% | viability [5] 59.5% | inhibition [6] 1.05% | RAM network inhibition [7] 5.36%

CCOc1ccc(N2C(=O)CC(N3CCN(C4CCc5ccccc5C4)CC3)C2=O)cc1 (configuration not stated)
inactive: growth inhibition [1] 2.08% | growth inhibition [2] 0.34% | viability increase [3] -1.42% | viability [4] 94.6% | viability [5] 93.1% | inhibition [6] 1.93% | RAM network inhibition [7] 1.53%

COc1ccc(N2Cc3cccc(C(=O)O)c3C2=O)cc1
inactive: growth inhibition [1] -17.1% | growth inhibition [2] -1.34% | viability increase [3] -0.59% | viability [4] 104% | viability [5] 101% | inhibition [6] 1.5% | RAM network inhibition [7] 0.58%

CC1(C)Cc2c(sc3c2c(=N)n(Cc2ccco2)c(=O)n3Cc2ccc(Cl)cc2)CO1
inactive: growth inhibition [1] -1.16% | growth inhibition [2] 6.14% | viability increase [3] -4.55% | viability [4] 79.9% | viability [5] 70.6% | inhibition [6] 1.69% | RAM network inhibition [7] 4.49%

CC1=C(C(=O)OC2CCCCC2)C(c2ccco2)C2=C(CC(C)(C)CC2=O)N1 (configuration not stated)
inactive: growth inhibition [1] -8.2% | growth inhibition [2] -8.91% | viability increase [3] -7.87% | viability [4] 64.8% | viability [5] 62.7% | inhibition [6] 0.115% | RAM network inhibition [7] 2.03%

CC1CCc2nc3ccc(S(=O)(=O)N4CCC(C(=O)NC5CCCC5)CC4)cc3c(C(=O)O)c2C1 (configuration not stated)
inactive: growth inhibition [1] -0.78% | growth inhibition [2] 10.5% | viability increase [3] -2.1% | viability [4] 94.8% | viability [5] 95.4% | inhibition [6] 1.08% | RAM network inhibition [7] 3.59%

COc1ccc(C(=O)CCC(=O)O)cc1
inactive: growth inhibition [1] -6.25% | growth inhibition [2] 0.095% | viability increase [3] -0.14% | viability [4] 98.1% | viability [5] 96.7% | inhibition [6] 2.16% | RAM network inhibition [7] -2.03%

CCCc1nc(N)c(C#N)c(-c2cccnc2)c1CC
inactive: growth inhibition [1] -6.48% | growth inhibition [2] -4.83% | viability increase [3] -4.91% | viability [4] 90.8% | viability [5] 84.7% | inhibition [6] 0.805% | RAM network inhibition [7] 3.69%

Cc1ccc(OCC(=O)NCc2ccccn2)c(Br)c1
inactive: growth inhibition [1] 2.21% | growth inhibition [2] -9.19% | viability increase [3] -1.45% | viability [4] 97.8% | viability [5] 95% | inhibition [6] 0.22% | RAM network inhibition [7] 0.01%

Cc1oc2cc(O)ccc2c(=O)c1Oc1ccccc1Br
inactive: growth inhibition [1] -15.9% | growth inhibition [2] -12.2% | viability increase [3] -3.45% | viability [4] 94% | viability [5] 84.4% | inhibition [6] 1.68% | RAM network inhibition [7] 2.42%

CCOc1ccc(NC(=O)C2C3C=CC4(CN(C(C(=O)OC)C(C)C)C(=O)C24)O3)cc1 (configuration not stated)
inactive: growth inhibition [1] -9.79% | growth inhibition [2] 5.85% | viability increase [3] -1.43% | viability [4] 108% | viability [5] 102% | inhibition [6] 1.31% | RAM network inhibition [7] 6.37%

Cc1cc(N2CCCC2)n2nc(C)nc2n1
inactive: growth inhibition [1] -10.1% | growth inhibition [2] -17.2% | viability increase [3] -0.52% | viability [4] 102% | viability [5] 101% | inhibition [6] 1.88% | RAM network inhibition [7] 1.98%

Cc1cc(-c2nc3ncccc3o2)ccc1NC(=O)CC(C)C
inactive: growth inhibition [1] -3.98% | growth inhibition [2] -5.53% | viability increase [3] -0.17% | viability [4] 108% | viability [5] 90% | inhibition [6] 1.06% | RAM network inhibition [7] 0.92%

O=C(NCCc1csc(-c2ccccc2)n1)c1cccs1
inactive: growth inhibition [1] -8.41% | growth inhibition [2] 2.89% | viability increase [3] 2.21% | viability [4] 93.7% | viability [5] 94.5% | inhibition [6] 0.41% | RAM network inhibition [7] 3.89%

Cc1oc(-c2cccc(Cl)c2)nc1CN1CCC(C(=O)NCCCN2CCCC2=O)CC1
inactive: growth inhibition [1] -1.65% | growth inhibition [2] -10.2% | viability increase [3] -3.95% | viability [4] 85.8% | viability [5] 93.5% | inhibition [6] 0.59% | RAM network inhibition [7] 2.35%

CCOC(=O)c1sc(NC(=O)COC(=O)c2ccco2)nc1C
inactive: growth inhibition [1] 4.37% | growth inhibition [2] -12.7% | viability increase [3] -6.43% | viability [4] 87.7% | viability [5] 89.6% | inhibition [6] 1.39% | RAM network inhibition [7] 4.87%

CC1CCCCC1NC(=O)CCS(=O)(=O)c1cccc2nonc12 (configuration not stated)
inactive: growth inhibition [1] -0.105% | growth inhibition [2] 2.68% | viability increase [3] -2.34% | viability [4] 98.9% | viability [5] 102% | inhibition [6] -0.06% | RAM network inhibition [7] 0.88%

CC(CCc1ccco1)NC(=O)c1cc2c(-c3ccccc3F)nn(C)c2s1 (configuration not stated)
inactive: growth inhibition [1] -0.025% | growth inhibition [2] 5.7% | viability increase [3] 1.04% | viability [4] 83.3% | viability [5] 78.7% | inhibition [6] 1.15% | RAM network inhibition [7] -0.15%

CCOc1ccc(C2CC(c3ccc(OC)cc3)n3ncnc3N2)cc1 (configuration not stated)
inactive: growth inhibition [1] 1.92% | growth inhibition [2] 21% | viability increase [3] 0.61% | viability [4] 104% | viability [5] 99% | inhibition [6] -0.22% | RAM network inhibition [7] 4.99%

CCC(=O)N1c2ccccc2NC2=C(C(=O)CC(c3ccco3)C2)C1c1ccco1 (configuration not stated)
inactive: growth inhibition [1] -7.69% | growth inhibition [2] 7.1% | viability increase [3] -1.65% | viability [4] 92.4% | viability [5] 92.4% | inhibition [6] 0.915% | RAM network inhibition [7] -0.58%

CCc1nnc(NC(=O)C(C)Sc2ccccc2)s1 (configuration not stated)
inactive: growth inhibition [1] 6.98% | growth inhibition [2] 18.9% | viability increase [3] 1.53% | viability [4] 99.3% | viability [5] 98.1% | inhibition [6] 1.98% | RAM network inhibition [7] -0.83%

Cn1c(=O)c2c(nc(SCCNS(=O)(=O)c3ccccc3)n2C)n(C)c1=O
inactive: growth inhibition [1] -20.6% | growth inhibition [2] -16.3% | viability increase [3] -3.87% | viability [4] 101% | viability [5] 99% | inhibition [6] 1.46% | RAM network inhibition [7] 7.66%

CCCNC(=O)CS(=O)Cc1nc(-c2cccc(OC)c2)oc1C (configuration not stated)
inactive: growth inhibition [1] -6.84% | growth inhibition [2] -0.045% | viability increase [3] -2.3% | viability [4] 96.6% | viability [5] 95.2% | inhibition [6] 1.2% | RAM network inhibition [7] -0.38%

CCOC(=O)C1=C(N)OC2=C(C(=O)CCC2)C1c1cccs1 (configuration not stated)
inactive: growth inhibition [1] -0.655% | growth inhibition [2] 5.78% | viability increase [3] 0.3% | viability [4] 108% | viability [5] 104% | inhibition [6] 0.345% | RAM network inhibition [7] 2.67%

CCOC(=O)N1CCN(C(=O)CSc2nnc(-c3cccs3)o2)CC1
inactive: growth inhibition [1] 0.955% | growth inhibition [2] 3.94% | viability increase [3] 0.87% | viability [4] 104% | viability [5] 108% | inhibition [6] 0.595% | RAM network inhibition [7] 1.07%

CCN1C(=O)c2ccccc2S(=O)c2ccc(C(=O)NCc3ccccn3)cc21 (configuration not stated)
inactive: growth inhibition [1] -1.77% | growth inhibition [2] -3.51% | viability increase [3] -0.87% | viability [4] 105% | viability [5] 95.7% | inhibition [6] 1.95% | RAM network inhibition [7] -2.39%

O=C1CC(c2ccc(Cl)c(Cl)c2)CC(O)=C1C=NCCN1CCNCC1 (configuration not stated)
inactive: growth inhibition [1] -11.8% | growth inhibition [2] -7.73% | viability increase [3] -1.07% | viability [4] 90.4% | viability [5] 96.6% | inhibition [6] 0.46% | RAM network inhibition [7] -1.78%

CNc1nc(C)nc(-c2ccccc2O)n1
inactive: growth inhibition [1] -3.62% | growth inhibition [2] 7.31% | viability increase [3] -0.19% | viability [4] 98.5% | viability [5] 92.8% | inhibition [6] 0.84% | RAM network inhibition [7] 4.49%

CC(C)N(Cc1nc2ccccc2[nH]1)C(C)C
inactive: growth inhibition [1] 2.5% | growth inhibition [2] 4.54% | viability increase [3] -0.49% | viability [4] 94.1% | viability [5] 91.9% | inhibition [6] 1.25% | RAM network inhibition [7] 0.22%

COc1cc(S(=O)(=O)N2CCN(c3ccccc3)CC2)ccc1Cl
inactive: growth inhibition [1] -16.9% | growth inhibition [2] -14% | viability increase [3] -3.07% | viability [4] 95.1% | viability [5] 95.3% | inhibition [6] 0.17% | RAM network inhibition [7] 6.95%

CCc1cccc(NC(=O)CCS(=O)(=O)c2cccc3nonc23)c1
inactive: growth inhibition [1] 0.64% | growth inhibition [2] -9.32% | viability increase [3] -1.95% | viability [4] 93.8% | viability [5] 95.3% | inhibition [6] 0.47% | RAM network inhibition [7] 2.79%

CC(=O)Nc1nnc(SCC(=O)NCCOc2ccccc2)s1
inactive: growth inhibition [1] -0.45% | growth inhibition [2] -7.88% | viability increase [3] -0.85% | viability [4] 98.9% | viability [5] 96.7% | inhibition [6] 0.52% | RAM network inhibition [7] 4.66%
